Test results taken from ChEMBL document CHEMBL2150940, “Mechanism-based design, synthesis and biological studies of N⁵-substituted tetrahydrofolate analogs as inhibitors of cobalamin-dependent methionine synthase and potential anticancer agents” (Eur J Med Chem, 2012).

Assays:
Methionine synthase = Methionine synthase (Homo sapiens, UniProt Q99707); assay: Inhibition of methionine synthase in human HL60 cells using L-homocysteine as substrate incubated for 3 hrs prior to substrate addition measured after 10 mins spectrophotometric analysis; format: cell-based, HL-60
How it was run: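 HL60 cells (1 × 10⁶/well) were serum-starved, then exposed 3 h to varied compound concentrations, lysed in HEPES pH 7.5 buffer and cleared at 4 °C. Lysate was mixed with potassium phosphate pH 7.2, DTT, 5-methyltetrahydrofolate, SAM and hydroxocobalamin (stock levels given) and preincubated 5 min at 37 °C. L-homocysteine started a 10 min 37 °C reaction. HCl/formic acid stop at 80 °C 10 min; A350 read.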

SK-OV-3 [1] = assay: Antiproliferative activity against human SKOV3 cells after 48 hrs; format: functional, cell-based; settings: SK-OV-3, 48 h
How it was run: (§1)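 Cells kept in RPMI-1640 with 10% fetal bovine serum, penicillin (100 units mL⁻¹) and streptomycin at 37 °C in humidified 5% CO₂. Exponentially growing cells were exposed to a range of compound concentrations for 48 h. Growth inhibition was read by MTT and SRB assays. Values are means of three independent experiments.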

KB = assay: Antiproliferative activity against human KB cells after 48 hrs; format: functional, cell-based; how it was run: as §1
BGC-823 = assay: Antiproliferative activity against human BGC823 cells after 48 hrs; format: functional, cell-based; settings: BGC-823, 48 h; how it was run: as §1
Bel-7402 = assay: Antiproliferative activity against human Bel7402 cells after 48 hrs; format: functional, cell-based; settings: Bel-7402, 48 h; how it was run: as §1
Dihydrofolate reductase = target: T1, Dihydrofolate reductase (Homo sapiens, UniProt P00374); assay: Inhibition of human recombinant DHFR using dihydrofolate as substrate by spectrophotometric analysis
T1 sequence (P00374 whole entry): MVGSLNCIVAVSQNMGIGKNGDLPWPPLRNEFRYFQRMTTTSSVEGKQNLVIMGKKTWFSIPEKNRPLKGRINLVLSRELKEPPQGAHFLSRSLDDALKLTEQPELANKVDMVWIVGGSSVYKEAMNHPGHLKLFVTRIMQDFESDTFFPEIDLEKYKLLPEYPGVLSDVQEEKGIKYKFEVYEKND
How it was run: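 Recombinant human DHFR was followed spectrophotometrically in 0.1 mM dihydrofolate, 0.3 mM NADPH and 100 mM KCl, pH 7.5, at 32 °C.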

HeLa = assay: Antiproliferative activity against human HeLa cells after 48 hrs; format: functional, cell-based; how it was run: as §1
SK-OV-3 [2] = assay: Ratio of MTX IC50 to compound IC50 for human SKOV3 cells; format: functional

Chain of Methionine synthase (Q99707 whole entry): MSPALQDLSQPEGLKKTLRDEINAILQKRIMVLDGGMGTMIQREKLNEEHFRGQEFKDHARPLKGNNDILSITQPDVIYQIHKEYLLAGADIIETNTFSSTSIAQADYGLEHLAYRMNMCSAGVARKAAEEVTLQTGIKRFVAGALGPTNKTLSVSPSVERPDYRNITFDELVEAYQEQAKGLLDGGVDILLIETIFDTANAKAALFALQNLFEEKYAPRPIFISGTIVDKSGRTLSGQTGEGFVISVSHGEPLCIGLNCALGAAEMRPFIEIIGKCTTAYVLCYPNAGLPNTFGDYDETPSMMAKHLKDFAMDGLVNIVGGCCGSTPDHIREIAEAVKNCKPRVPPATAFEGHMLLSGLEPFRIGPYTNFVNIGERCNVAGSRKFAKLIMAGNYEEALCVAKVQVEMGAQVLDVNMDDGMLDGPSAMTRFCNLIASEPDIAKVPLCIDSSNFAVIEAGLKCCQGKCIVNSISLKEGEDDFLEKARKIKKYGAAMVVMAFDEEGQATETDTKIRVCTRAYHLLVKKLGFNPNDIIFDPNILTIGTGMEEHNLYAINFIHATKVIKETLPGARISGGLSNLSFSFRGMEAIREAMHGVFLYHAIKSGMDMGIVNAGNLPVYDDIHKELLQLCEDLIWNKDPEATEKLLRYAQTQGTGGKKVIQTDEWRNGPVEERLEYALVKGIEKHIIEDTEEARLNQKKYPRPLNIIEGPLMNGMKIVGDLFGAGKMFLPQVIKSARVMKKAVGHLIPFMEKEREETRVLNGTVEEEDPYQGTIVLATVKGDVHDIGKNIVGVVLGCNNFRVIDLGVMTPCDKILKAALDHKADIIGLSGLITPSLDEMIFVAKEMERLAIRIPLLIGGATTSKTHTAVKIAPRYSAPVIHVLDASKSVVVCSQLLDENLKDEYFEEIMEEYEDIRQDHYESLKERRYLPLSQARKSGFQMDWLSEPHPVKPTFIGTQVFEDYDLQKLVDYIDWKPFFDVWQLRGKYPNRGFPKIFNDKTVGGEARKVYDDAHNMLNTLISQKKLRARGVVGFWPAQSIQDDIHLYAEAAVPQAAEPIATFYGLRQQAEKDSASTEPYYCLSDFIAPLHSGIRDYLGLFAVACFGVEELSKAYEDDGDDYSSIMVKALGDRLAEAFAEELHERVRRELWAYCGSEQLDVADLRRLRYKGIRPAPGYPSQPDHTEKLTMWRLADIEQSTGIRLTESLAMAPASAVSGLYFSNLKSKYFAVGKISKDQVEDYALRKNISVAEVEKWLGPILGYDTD

| IC50 (Methionine synthase) [µM] | IC50 (SK-OV-3 [1]) [µM] | IC50 (KB) [µM] | IC50 (BGC-823) [µM] | IC50 (Bel-7402) [µM] | IC50 (Dihydrofolate reductase) [µM] | IC50 (HeLa) [µM] | SMILES | Ratio IC50 (SK-OV-3 [2]) |
| --- | --- | --- | --- | --- | --- | --- | --- | --- |
| 15.9 | 50.2 | 6.72 | – | – | – | – | C=CCN(CC1CCc2nc(N)nc(N)c2N1CC=C)c1ccc(C(=O)N[C@@H](CCC(=O)O)C(=O)O)cc1 (some centres undefined) | – |
| 66.4 | 37.4 | > 100 | 0.18 | 64.7 | 0.8 | 0.13 | Nc1nc(N)c2c(n1)CCC1CN(c3ccc(C(=O)N[C@@H](CCC(=O)O)C(=O)O)cc3)CN21 (some centres undefined) | – |
| > 100 | 0.573 | > 100 | 2.09 | 61.5 | 0.42 | 0.227 | C=CCN1c2c(N)nc(N)nc2CCC1CN(C)c1ccc(C(=O)N[C@@H](CCC(=O)O)C(=O)O)cc1 (some centres undefined) | – |
| 27.8 | 0.87 | > 100 | – | – | – | – | C=CCN1c2c(N)nc(N)nc2CCC1CNc1ccc(C(=O)N[C@@H](CCC(=O)O)C(=O)O)cc1 (some centres undefined) | – |
| > 100 | 0.01 | 2.7 | 0.01 | 18.3 | 0.018 | 0.003 | Nc1nc(N)c2nc(CNc3ccc(C(=O)N[C@@H](CCC(=O)O)C(=O)O)cc3)ccc2n1 | – |
| 55 | 0.45 | 0.336 | 0.289 | 0.325 | 1.07 | 0.434 | Cc1ccc(S(=O)(=O)N2c3c(N)nc(N)nc3CCC2CN(C)c2ccc(C(=O)N[C@@H](CCC(=O)O)C(=O)O)cc2)cc1 (some centres undefined) | – |
| 8.11 | > 100 | > 130 | 6.9 | 65.2 | 0.032 | 6 | CN(CC1CCc2nc(N)nc(N)c2N1C=O)c1ccc(C(=O)N[C@@H](CCC(=O)O)C(=O)O)cc1 (some centres undefined) | – |
| 1.73 | 34.6 | 20 | 27 | 12.3 | > 100 | 41.6 | CC(=O)N(CC1CCc2nc(N)nc(N)c2N1C=O)c1ccc(C(=O)N[C@@H](CCC(=O)O)C(=O)O)cc1 (some centres undefined) | – |
| 21 | > 100 | > 100 | – | – | – | – | C=CCN1c2c(N)nc(N)nc2CCC1CNc1ccc(C(=O)N[C@@H](CCC(=O)O)C(=O)O)cc1Br (some centres undefined) | – |
| 1.43 | 0.042 | > 100 | – | – | – | – | Nc1nc(N)c2c(n1)CCC(CNc1ccc(C(=O)N[C@@H](CCC(=O)O)C(=O)O)cc1Br)N2CC(Br)CBr (some centres undefined) | 1.4 |
| > 100 | > 100 | 31.1 | > 100 | > 100 | 0.033 | > 100 | CC(=O)N(CC1CCc2nc(N)nc(N)c2N1)c1ccc(C(=O)N[C@@H](CCC(=O)O)C(=O)O)cc1 (mixture of isomers) | – |
| > 100 | – | – | – | – | 0.033 | – | CN(CC1CCc2nc(N)nc(N)c2N1)c1ccc(C(=O)N[C@@H](CCC(=O)O)C(=O)O)cc1 (mixture of isomers) | – |
| – | 0.06 | 20.9 | – | – | – | – | CN(Cc1cnc2nc(N)nc(N)c2n1)c1ccc(C(=O)N[C@@H](CCC(=O)O)C(=O)O)cc1 [METHOTREXATE] | – |

| SMILES | IC50 (Methionine synthase) [µM] | IC50 (SK-OV-3 [1]) [µM] | IC50 (KB) [µM] | IC50 (BGC-823) [µM] | IC50 (Bel-7402) [µM] | IC50 (Dihydrofolate reductase) [µM] | IC50 (HeLa) [µM] | Ratio IC50 (SK-OV-3 [2]) |
| --- | --- | --- | --- | --- | --- | --- | --- | --- |
| Nc1nc(N)c2c(n1)CCC(CNc1ccc(C(=O)N[C@@H](CCC(=O)O)C(=O)O)cc1)N2 (mixture of isomers) | 87.9 | 0.24 | > 100 | – | – | – | – | – |
